Measured values from ChEMBL document CHEMBL1129493 (J Med Chem, 1996).
Converted amounts (≈) assume the structure as drawn.

How the values were obtained:
KB [1] = test: Cytotoxic activity was evaluated against KBV-1 cells in presence of reserpine; type: functional, Homo sapiens
In short: (§1)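 Cytotoxicity was read by MTT dye reduction for suspension cultures or sulforhodamine B for monolayer cultures. For reversal of multidrug resistance, reserpine was added as reversing agent ([…] as printed).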

KB [2] = test: Cytotoxic activity was evaluated against KBV-1 cells; type: functional, Homo sapiens; in short: as §1
MCF7 [3] = test: Cytotoxic activity was evaluated against MCF-7 cells; type: functional, Homo sapiens; in short: as §1
MCF7 [4] = test: Cytotoxic activity was evaluated against MCF-7/ADR cells; type: functional, Homo sapiens; in short: as §1
MCF7 [5] = test: Cytotoxic activity was evaluated against MCF-7/ADR+Reserpine cells; type: functional, Homo sapiens; in short: as §1
KB 3-1 = test: Cytotoxic activity was evaluated against KB3-1 cells; type: functional, Homo sapiens; in short: as §1
P388 [6] = test: Cytotoxic activity was evaluated against P388D1/ADR cells; type: functional, Mus musculus; in short: as §1
P388 [7] = test: Cytotoxic Activity was evaluated against P388D1 cells; type: functional, Mus musculus; in short: as §1
P388 [8] = test: Cytotoxic activity was evaluated against P388/ADR + reserpine cells; type: functional, Mus musculus; in short: as §1
Mus musculus [9] = organism: Mus musculus; test: Effect on Candida albicans nephritis and Meningitis in Immunosuppressed Mice brain; type: functional
In short: (§2)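 Immunosuppressed CD-1 female mice (10/group) given cyclophosphamide ip, 160 and 40 mg/kg on days -4 and -1; C. albicans 5 × 10^4 cfu/mouse iv via lateral tail vein. Sc dosing of 20 or 50 mg/kg in sesame oil at 3, 7, 24, 30 h post-inoculation; sulfamethoxazole 200 mg/kg ip in D5W given 1 h before each dose. Kidney and brain cultured at 48 h; log cfu/g tissue.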

Mus musculus [10] = organism: Mus musculus; test: Effect on Candida albicans nephritis and Meningitis in Immunosuppressed Mice kidney; type: functional; in short: as §2
Mus musculus [11] = organism: Mus musculus; test: Effect on Pneumocystis carinii pneumonia in SCID mice; type: functional
In short: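 SCID mice (10-11/group) were dosed prophylactically once daily from day 1 postinfection, 42 doses. Test drug in D5W was given ip, then leucovorin 12 mg/kg sc 30 min later. Trimethoprim 50 mg/kg plus sulfamethoxazole 250 mg/kg was given orally, and controls received D5W ip and sc. Lung impression smears were taken 24 h after the last dose and stained by immunofluorescence. Infection was scored 0-4 semilogarithmically, reported as mean ± SEM and as infected/total mice.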

Mus musculus [12] = organism: Mus musculus; test: Number of mice infected to tat of total number of mice ([…]/[…]); type: functional, organism-based
Candida albicans = test: Minimum inhibitory concentration evaluated against Candida albicans; type: functional
Dihydrofolate reductase [13] = target: T1, Dihydrofolate reductase (Candida albicans, UniProt P22906); test: Inhibition of Dihydrofolate reductase enzyme from Candida albicans
T1 sequence (P22906 whole entry): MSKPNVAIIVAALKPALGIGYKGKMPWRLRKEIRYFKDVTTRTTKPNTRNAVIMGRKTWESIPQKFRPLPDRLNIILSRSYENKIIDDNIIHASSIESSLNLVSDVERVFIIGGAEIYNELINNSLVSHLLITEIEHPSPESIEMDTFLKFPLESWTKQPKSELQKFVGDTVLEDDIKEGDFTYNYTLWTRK

Dihydrofolate reductase [14] = target: T2, Dihydrofolate reductase (Homo sapiens, UniProt P00374); test: Inhibition of human recombinant Dihydrofolate reductase enzyme
T2 sequence (P00374 whole entry): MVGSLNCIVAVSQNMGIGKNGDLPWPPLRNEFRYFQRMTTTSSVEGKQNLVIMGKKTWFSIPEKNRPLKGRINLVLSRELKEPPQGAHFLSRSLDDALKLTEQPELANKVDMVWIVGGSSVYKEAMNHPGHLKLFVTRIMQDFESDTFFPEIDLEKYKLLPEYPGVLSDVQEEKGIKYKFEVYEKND

HCT-8 = test: Activity was evaluated against HCT-8 tumor cells; type: functional, cell-based; conditions: Homo sapiens; in short: as §1

Work on `CC[C@]1(O)C[C@@H]2CN(CCc3c([nH]c4ccccc34)[C@@](C(=O)OC)(c3cc4c(cc3OC)N(C)[C@H]3[C@@](O)(C(=O)OC)[C@H](OC(C)=O)[C@]5(CC)C=CCN6CC[C@]43[C@@H]65)C2)C1` [VINBLASTINE] yielded a Relative IC50 (KB [1]) of 1.3, a Relative IC50 (KB [2]) of 2000 and a Relative IC50 (MCF7 [3]) of 1. For the same compound, the Relative IC50 (MCF7 [4]) was 17500, the Relative IC50 (MCF7 [5]) was 0.5 and the Relative IC50 (KB 3-1) was 1. For the same compound, the “Relative IC50” value (P388 [6]) was 19 nM, the Relative IC50 (P388 [7]) was 1 and the “Relative IC50” value (P388 [8]) was 0.2 nM.
In the case of `Cc1cc(NS(=O)(=O)c2ccc(N)cc2)no1` [SULFAMETHOXAZOLE], the “Log cfu/g of tissue” value (Mus musculus [9]) is reported as 4.7 and the “Log cfu/g of tissue” value (Mus musculus [10]) is reported as 7.3.
For `Nc1nc(=O)c2c([nH]1)NCC(CNc1ccc(C(=O)N[C@@H](CCC(=O)O)C(=O)O)cc1)N2C=O` (stereo partly drawn) [LEUCOVORIN], the Infection score (Mus musculus [11]) was 3 and the “No. of mice infected /total” value (Mus musculus [12]) was “Number of mice infected to tat of total number of mice ([…]/[…])”.
In the case of `Cc1cc2c3c(N)nc(N)nc3ccc2n1C(C)C`, the MIC (Candida albicans) is reported as 0.025 µg/mL (≈ 0.0979 µM), the Ki (Dihydrofolate reductase [13]) is reported as 0.22 nM and the Ki (Dihydrofolate reductase [14]) is reported as 0.0064 nM. The IC50 (HCT-8) was 7.4 nM.
`CC(C)(C)c1cc2c(ccc3nc(N)nc(N)c32)[nH]1` showed an MIC (Candida albicans) of 0.05 µg/mL (≈ 0.196 µM), a Ki (Dihydrofolate reductase [13]) of 0.12 nM and a Ki (Dihydrofolate reductase [14]) of under 0.002 nM. For the same compound, the IC50 (HCT-8) was 3.3 nM.
`CCC(CC)n1c(C(C)C)cc2c3c(N)nc(N)nc3ccc21` gave an MIC (Candida albicans) of over 0.1 µg/mL, a Ki (Dihydrofolate reductase [13]) of under 0.05 nM and a Ki (Dihydrofolate reductase [14]) of 0.0001 nM. It also gave an IC50 (HCT-8) of 0.75 nM.
`Cc1cc2c3c(N)nc(N)nc3ccc2n1C` was tested, and the MIC (Candida albicans) was 0.1 µg/mL (≈ 0.44 µM), the Ki (Dihydrofolate reductase [14]) was 0.087 nM and the IC50 (HCT-8) was 85 nM.
